# Experimental data from different studies.
# Compare with care: the assays were run in different laboratories.
# Target: Cholecystokinin receptor type A (CCKAR, Homo sapiens, UniProt P32238)
# Residues used in one study (P32238 1-428): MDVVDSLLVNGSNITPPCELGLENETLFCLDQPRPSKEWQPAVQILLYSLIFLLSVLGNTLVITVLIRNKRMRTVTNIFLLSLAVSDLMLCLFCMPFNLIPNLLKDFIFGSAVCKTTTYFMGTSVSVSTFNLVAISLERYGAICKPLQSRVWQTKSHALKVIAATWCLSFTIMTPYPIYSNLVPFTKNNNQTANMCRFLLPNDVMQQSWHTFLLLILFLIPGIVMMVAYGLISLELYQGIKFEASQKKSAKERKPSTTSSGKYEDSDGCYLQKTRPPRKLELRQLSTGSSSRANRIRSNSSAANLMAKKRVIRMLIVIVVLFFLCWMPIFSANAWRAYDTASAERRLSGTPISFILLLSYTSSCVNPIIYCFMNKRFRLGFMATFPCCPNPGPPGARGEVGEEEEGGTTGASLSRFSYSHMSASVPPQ
Compound,effect on,method,tested at,measurement,result
O=C(Nc1cccnn1)N1CCN([C@@H]2CCOc3cc(C(F)(F)F)ccc32)CC1,cell-free assay,,20 µM,inhibition,20%
CN(CCN1CCC(OC(=O)Nc2ccccc2-c2ccccc2)CC1)C(=O)c1ccc(CN2CCC(C(N)=O)CC2)cc1,ligand displacement,radioligand,1 µM,inhibition,2%
Nc1ncc(-c2nc(N3CCOCC3)nc(N3CCOCC3)n2)c(C(F)F)n1,cell-free assay,,10 µM,remaining signal,118%
c1ccc(C(NCCNC(c2ccccc2)c2ccccc2)c2ccccc2)cc1,cell-free assay,,10 µM,inhibition,7%
CCN(CC)CCCC[C@H](NC(=O)[C@H](CC(C)C)NC(=O)[C@H](C)NC(=O)[C@H](Cc1ccccc1)NC(=O)c1ccc(C(C)(C)C)cc1)C(=O)N[C@@H](CO)C(=O)OC,ligand displacement,radioligand,10 µM,remaining binding,67.2%
Clc1ccc2c(C3CCN(CCc4c[nH]c5ccccc45)CC3)c[nH]c2c1,ligand displacement,radioligand,10 µM,inhibition,25%
C[C@H](C(=O)N[C@H]1COc2ccccc2[C@@H]1S(C)(=O)=O)c1ccc(F)cc1,cell-free assay,,10 µM,inhibition,-11%
COc1ccc(S(=O)(=O)N2CCCCC2)cc1C,ligand displacement,radioligand,10 µM,inhibition,< 30%
Cc1ncc(C)n2nc(/C=C/c3nc(N4CCCC4)cc(N4CCOCC4)n3)nc12,ligand displacement,,10 µM,inhibition,-33%
